Reference: ChEMBL document CHEMBL1926504, “Design, synthesis, and evaluation of novel small molecule inhibitors of the influenza virus protein NS1” (Bioorg Med Chem, 2012)
Active and inactive are the calls of the source. The calls are words filed in the database; no cut-off is given here.

Key:
Influenza A virus [1] = assay: Antiviral activity against Influenza virus A/PR/8/34 infected in MDCK cells assessed as reduction in viral titer after 48 hrs by hemagglutinination assay; format: functional; conditions: for Activity: A/Puerto Rico/8/1934(H1N1)
Summary of the method: (§1)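 MDCK monolayers grown to confluence in Iscove medium with 10% FBS and 2 mM L-glutamine. Infected with A/PR/8/34 at MOI 0.1 for 48 h in growth medium with 0.3% BSA, 0.22% bicarbonate and TPCK-trypsin. Compound or DMSO added at the start of infection and kept throughout. Supernatant titre measured by TCID50 on MDCK cells using hemagglutination (Reed–Muench).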

Influenza A virus [2] = assay: Antiviral activity against Influenza virus A/PR/8/34 infected in MDCK cells assessed as reduction in viral titer at 50 uM after 48 hrs by hemagglutinination assay; format: functional, organism-based; conditions: A/Puerto Rico/8/1934(H1N1)
Summary of the method: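 Confluent MDCK monolayers infected with A/PR/8/34 at MOI 0.1, with compound at 50 µM present for the entire 48 h. Viral titre in supernatants expressed as logTCID50, read by hemagglutination on MDCK cells (Reed–Muench). DMSO-treated infected cells served as control.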

Influenza A virus [3] = assay: Antiviral activity against Influenza virus A/PR/8/34 infected in MDCK cells assessed as reduction in viral titer at 50 uM after 48 hrs by hemagglutinination assay relative to untreated control; format: functional, A/Puerto Rico/8/1934(H1N1)
Summary of the method: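 MDCK monolayers infected with A/PR/8/34 at MOI 0.1 for 48 h, with 50 µM compound throughout. Supernatant logTCID50 determined by hemagglutination (Reed–Muench). Fold decrease obtained by subtracting each logTCID50 from the DMSO-control value and taking the inverse log.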

MDCK = assay: Cytotoxicity against MDCK cells up to 100 uM after 48 hrs; format: cell-based, Canis lupus familiaris; conditions: dog
Influenza A virus [4] = assay: Antiviral activity against Influenza virus A/PR/8/34 infected in MDCK cells assessed as log reduction in viral replication at 1 uM after 48 hrs by hemagglutinination assay relative to control; format: functional, A/Puerto Rico/8/1934(H1N1); summary of the method: as §1

O=C(NCCOc1ccccc1)c1ccccc1O
Activity (Influenza A virus [1]): Active

O=C(NCCCCc1ccccc1)c1ccccc1O
Activity (Influenza A virus [2]): Active

O=C(NCCCc1ccccc1)c1ccccn1
Activity (Influenza A virus [1]): Active

O=C(NCCCc1ccccc1)c1ccc2c(c1)OCO2
Activity (Influenza A virus [1]): Active

O=C(Cc1ccccc1O)NCCc1ccccc1
Activity (Influenza A virus [1]): Active

O=C(NCCCc1ccccc1)c1cc2ccccc2cc1O
Activity (Influenza A virus [1]): Active

COc1ccc(/C=N/NC(=O)c2ccccc2O)cc1
Activity (Influenza A virus [2]): Active

Nc1ccc(Cl)cc1C(=O)NCCCc1ccccc1
Activity (Influenza A virus [1]): Active

O=C(NCCCc1ccccc1)c1ccccc1
log10 TCID50 (Influenza A virus [1]): 6.8 | fold change (FC) (Influenza A virus [3]): 50

O=C(CCc1ccccc1O)Nc1ccccc1
Activity (Influenza A virus [1]): Active

O=C(NCCCc1ccccc1)c1ccccc1Cl
Activity (Influenza A virus [1]): Active

O=C(NCCCc1ccccc1)c1c(O)ccc2ccccc12
Activity (Influenza A virus [1]): Active

O=C(CCc1ccccc1O)NCc1ccccc1
Activity (Influenza A virus [1]): Active

COc1ccccc1C(=O)NCCCc1ccccc1
log10 TCID50 (Influenza A virus [1]): 5.8 | fold change (FC) (Influenza A virus [3]): 500

O=C(NCCCc1ccccc1)c1nccc2ccccc12
Activity (Influenza A virus [1]): Active

O=C(NCCCc1ccccc1)c1ccccc1F
Activity (Influenza A virus [1]): inactive

O=C(NCCCc1ccccc1)c1cc2ccccc2cn1
Activity (Influenza A virus [1]): Active

O=C(CCCc1ccccc1)Nc1ccccc1O
Activity (Influenza A virus [1]): Active

O=C(N/N=C/c1ccc([N+](=O)[O-])cc1)c1ccccc1O
Activity (Influenza A virus [2]): Active

O=C(NCCc1ccccc1)c1ccccc1O
log10 TCID50 (Influenza A virus [1]): 7.1 | fold change (FC) (Influenza A virus [3]): 25

O=C(N/N=C/c1ccccc1)c1ccccc1O
Activity (Influenza A virus [2]): Active

O=C(NCCCc1ccccc1)c1ccc2ccccc2n1
Activity (Influenza A virus [1]): Active

Nc1ccccc1C(=O)NCCOc1ccccc1
Activity (Influenza A virus [1]): Active

Nc1ccc([N+](=O)[O-])cc1C(=O)NCCCc1ccccc1
Activity (Influenza A virus [1]): Active

CN(CCCc1ccccc1)C(=O)c1ccccc1O
Activity (Influenza A virus [1]): Active

O=C(N/N=C/c1ccc(O)cc1)c1ccccc1O
Activity (Influenza A virus [2]): Active

O=C(NCCCc1ccccc1)c1ccccc1Br
Activity (Influenza A virus [1]): inactive

N#Cc1ccccc1C(=O)NCCCc1ccccc1
Activity (Influenza A virus [1]): Active

O=C(NCCCc1ccccc1)c1ccccc1[N+](=O)[O-]
log10 TCID50 (Influenza A virus [1]): 6.5 | fold change (FC) (Influenza A virus [3]): 100

O=C(NCCCc1ccccc1)c1ccc(O)cc1
log10 TCID50 (Influenza A virus [1]): 6.5 | fold change (FC) (Influenza A virus [3]): 100

COc1ccc(N)c(C(=O)NCCCc2ccccc2)c1
Activity (Influenza A virus [1]): Active

O=C(NCCCc1ccccc1)c1ccccc1I
Activity (Influenza A virus [1]): Active

O=C(N/N=C/c1ccc2c(c1)CCC2)c1ccccc1O
log10 TCID50 (Influenza A virus [1]): 7.1 | Activity (Influenza A virus [2]): Active | Activity (MDCK): Non-toxic | fold change (FC) (Influenza A virus [3]): 25

O=C(N/N=C/c1ccc(Cl)cc1)c1ccccc1O
Activity (Influenza A virus [2]): Active

Nc1ccc(C(=O)NCCCc2ccccc2)c(O)c1
Activity (Influenza A virus [1]): Active

Nc1ccccc1C(=O)NCCCc1ccccc1
Activity (Influenza A virus [1]): Active | Activity (MDCK): Non-toxic | FC (Influenza A virus [4]): >2

O=C(NCCCc1ccccc1)c1ccc2ccccc2c1O
Activity (Influenza A virus [1]): Active

O=C(N/N=C/c1ccc2ccccc2c1)c1ccccc1O
Activity (Influenza A virus [2]): Active

Cc1ccccc1C(=O)NCCCc1ccccc1
log10 TCID50 (Influenza A virus [1]): 6.3 | fold change (FC) (Influenza A virus [3]): 158

O=C(NCCCc1ccccc1)c1cccc(O)c1
log10 TCID50 (Influenza A virus [1]): 6.2 | fold change (FC) (Influenza A virus [3]): 200

O=C(NCCCc1ccccc1)c1ccccc1O
log10 TCID50 (Influenza A virus [1]): 5.7 | Activity (MDCK): Non-toxic | fold change (FC) (Influenza A virus [3]): 630
